Data on one compound can be found in publication PMC3166234 (Analytical biochemistry, 2011).

The experiment addresses PFKFB3 2-kinase (Homo sapiens, UniProt Q16875). Put plainly: Steady-state inhibition kinetics of the PFKFB3 2-kinase. It counts as biochemical. Put shortly: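 Recombinant human PFKFB3 2-kinase run in a two-step assay. F-2,6-P2 is first made with enzyme in TES pH 8.0, DTT, MgCl2 and Tween at 25°C, then stopped with KOH and neutralised. The product then allosterically activates PPi:PFK in an aldolase/TIM/GDH–NADH coupled system, read as A340 over 30 min. F-6-P, ATP and/or inhibitor concentrations are varied to define the inhibition type.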

Sequence of PFKFB3 2-kinase (Q16875 whole entry): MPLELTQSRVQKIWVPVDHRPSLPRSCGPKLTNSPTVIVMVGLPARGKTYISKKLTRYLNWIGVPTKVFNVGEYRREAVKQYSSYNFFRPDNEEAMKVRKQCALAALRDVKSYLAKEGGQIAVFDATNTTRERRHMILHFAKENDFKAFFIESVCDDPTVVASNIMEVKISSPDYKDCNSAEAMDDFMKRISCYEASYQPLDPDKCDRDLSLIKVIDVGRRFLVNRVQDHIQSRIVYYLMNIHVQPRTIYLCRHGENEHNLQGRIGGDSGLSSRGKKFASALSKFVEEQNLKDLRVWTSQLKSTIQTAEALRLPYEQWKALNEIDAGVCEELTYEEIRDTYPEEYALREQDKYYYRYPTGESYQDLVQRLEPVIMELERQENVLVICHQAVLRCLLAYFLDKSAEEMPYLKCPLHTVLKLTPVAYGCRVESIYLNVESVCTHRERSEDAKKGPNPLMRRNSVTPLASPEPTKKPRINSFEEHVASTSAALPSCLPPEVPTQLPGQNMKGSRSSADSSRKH

As for `CCOC(=O)/C=C(/C)Sc1cc(O)c2ccccc2c1O` [NSC278631], under “ATP varied”, the “type of inhibition against ATP” value was “uncompetitive”. The “type of inhibition against F-6-P” value (F-6-P varied) is listed as “competitive”.
